Measured values reported in ChEMBL document CHEMBL4359855, “Targeting IRAK4 for Degradation with PROTACs” (ACS Med Chem Lett, 2019).
≈ marks a conversion by molar mass, not a printed value. Calls of active or inactive are those of the source. The rule behind the calls is not given here.

What was measured:
[1] = target: T1, von Hippel-Lindau disease tumor suppressor/Interleukin-1 receptor-associated kinase 4 (Homo sapiens, UniProt Q9NWZ3+P40337); test: Protac activity at VHL/IRAK4 in human PBMCs assessed as induction of degradation of IRAK4 at 0.1 to 10 uM incubated for 24 hrs by Western blot analysis
Target sequence in this assay (P40337 whole entry, looked up, one chain of several): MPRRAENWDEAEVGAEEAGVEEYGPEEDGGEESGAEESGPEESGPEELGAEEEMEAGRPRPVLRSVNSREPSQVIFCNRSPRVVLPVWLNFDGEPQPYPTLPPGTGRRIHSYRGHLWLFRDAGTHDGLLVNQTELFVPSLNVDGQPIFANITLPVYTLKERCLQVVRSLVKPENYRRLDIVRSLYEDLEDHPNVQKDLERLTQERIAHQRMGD

[2] = Chromatographic hydrophobicity index, log D of compound at pH 7.4; type: physicochemical; conditions: buffer
[3] = target: Interleukin-1 receptor-associated kinase 1 (Homo sapiens, UniProt P51617); test: Binding affinity to human IRK1 using myelin basic protein as substrate by [gamma-33P]-ATP assay
[4] = target: T1, von Hippel-Lindau disease tumor suppressor/Interleukin-1 receptor-associated kinase 4; test: Protac activity at VHL/IRAK4 in human PBMC assessed as induction of degradation of IRAK4 incubated for 24 hrs by Western blot analysis relative to control; type: protein assay
Procedure, shortened: (§1)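 PBMCs exposed to rising compound concentrations for 24 h. IRAK4 protein read by Western blot against DMSO-treated cells. Dmax is the maximum degradation observed.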
Target sequence in this assay (P40337 whole entry, looked up, one chain of several): as above

[5] = target: T2, Interleukin-1 receptor-associated kinase 4 (Homo sapiens, UniProt Q9NWZ3); test: Binding affinity to human IRK4 using myelin basic protein as substrate by [gamma-33P]-ATP assay
T2 sequence (Q9NWZ3 whole entry): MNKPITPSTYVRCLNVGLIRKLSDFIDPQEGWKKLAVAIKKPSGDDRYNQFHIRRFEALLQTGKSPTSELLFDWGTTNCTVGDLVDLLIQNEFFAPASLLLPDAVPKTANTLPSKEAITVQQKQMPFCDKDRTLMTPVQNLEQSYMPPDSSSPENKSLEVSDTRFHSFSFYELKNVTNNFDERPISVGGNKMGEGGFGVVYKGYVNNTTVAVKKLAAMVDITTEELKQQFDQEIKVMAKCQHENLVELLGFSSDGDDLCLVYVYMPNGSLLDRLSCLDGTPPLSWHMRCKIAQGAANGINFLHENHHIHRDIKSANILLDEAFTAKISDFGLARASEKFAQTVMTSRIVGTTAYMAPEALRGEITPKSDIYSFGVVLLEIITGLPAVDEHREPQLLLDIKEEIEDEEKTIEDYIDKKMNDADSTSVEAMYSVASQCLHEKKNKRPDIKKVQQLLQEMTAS

[6] = target: T1, von Hippel-Lindau disease tumor suppressor/Interleukin-1 receptor-associated kinase 4; test: Protac activity at VHL/IRAK4 in human dermal fibroblast assessed as reduction in IL-1beta stimulated IL-6 level at 300 nM incubated for 18 hrs followed by IL-1beta stimulation further incubated for 8 hrs by MSD assay; type: protein assay
Procedure, shortened: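 Human dermal fibroblasts pretreated 18 h with 300 nM compound, then stimulated 8 h with IL-1β (10 ng/mL). Secreted IL-6 measured. n = 4, mean ± SE.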
Target sequence in this assay (P40337 whole entry, looked up, one chain of several): as the sequence (P40337 whole entry, looked up, one chain of several) above

[7] = target: Protein cereblon/Interleukin-1 receptor-associated kinase 4 (Homo sapiens) (UniProt Q9NWZ3+Q96SW2); test: Protac activity at CRBN/IRAK4 in human PBMC assessed as induction of degradation of IRAK4 incubated for 24 hrs by Western blot analysis relative to control; type: protein assay
Procedure, shortened: as §1

[8] = target: T1, von Hippel-Lindau disease tumor suppressor/Interleukin-1 receptor-associated kinase 4; test: Protac activity at VHL/IRAK4 in human PBMC assessed as induction of degradation of IRAK4 incubated for 24 hrs by Western blot analysis; type: protein assay
Procedure, shortened: as §1
Target sequence in this assay (P40337 whole entry, one chain of several): as the sequence (P40337 whole entry, looked up, one chain of several) above

[9] = Solubility of compound; type: physicochemical
[10] = target: E3 ubiquitin-protein ligase XIAP/Interleukin-1 receptor-associated kinase 4 (Homo sapiens) (UniProt Q9NWZ3+P98170); test: Protac activity at IAP/IRAK4 in human PBMC assessed as induction of degradation of IRAK4 incubated for 24 hrs by Western blot analysis relative to control; type: protein assay
Procedure, shortened: as §1

[11] = target: T3, von Hippel-Lindau disease tumor suppressor/Interleukin-1 receptor-associated kinase 4 (Homo sapiens, UniProt P40337+Q9NWZ3); test: Protac activity at VHL/IRAK4 in human PBMC assessed as reduction in R848-stimulated IFNgamma preincubated for 18 hrs followed by R848 stimulation and measured after 8 hrs by MSD assay; type: protein assay
Procedure, shortened: (§2)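 PBMCs pretreated 18 h with compound, then stimulated 8 h with R848 (2.5 μg/mL). Secreted cytokines measured by MSD electrochemiluminescence.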

[12] = target: T3, von Hippel-Lindau disease tumor suppressor/Interleukin-1 receptor-associated kinase 4; test: Protac activity at VHL/IRAK4 in human PBMC assessed as reduction in R848-stimulated IL-10 level preincubated for 18 hrs followed by R848 stimulation and measured after 8 hrs by MSD assay; type: protein assay
Procedure, shortened: as §2

[13] = target: T1, von Hippel-Lindau disease tumor suppressor/Interleukin-1 receptor-associated kinase 4; test: Protac activity at VHL/IRAK4 in human epoxomicin PBMC assessed as increase in p21 accumulation at 0.01 to 10 uM incubated for 22 hrs by Western blot analysis; type: protein assay
Procedure, shortened: (§3)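 PBMCs pretreated 2 h with 10 μM epoxomicin, then given compound for a further 22 h. IRAK4 and p21 (proteasome-inhibition marker) read by Western blot against DMSO-treated cells.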
Target sequence in this assay (P40337 whole entry, looked up, one chain of several): as the sequence (P40337 whole entry, looked up, one chain of several) above

[14] = target: T3, von Hippel-Lindau disease tumor suppressor/Interleukin-1 receptor-associated kinase 4; test: Protac activity at VHL/IRAK4 in human PBMC assessed as reduction in R848-stimulated IL-8 level preincubated for 18 hrs followed by R848 stimulation and measured after 8 hrs by MSD assay; type: protein assay
Procedure, shortened: as §2

[15] = target: T3, von Hippel-Lindau disease tumor suppressor/Interleukin-1 receptor-associated kinase 4; test: Protac activity at VHL/IRAK4 in human PBMC assessed as reduction in R848-stimulated TNFalpha level preincubated for 18 hrs followed by R848 stimulation and measured after 8 hrs by MSD assay; type: protein assay
Procedure, shortened: as §2

[16] = target: T3, von Hippel-Lindau disease tumor suppressor/Interleukin-1 receptor-associated kinase 4; test: Protac activity at VHL/IRAK4 in human PBMC assessed as reduction in R848-stimulated IL-1beta level preincubated for 18 hrs followed by R848-stimulation and measured after 8 hrs by MSD assay; type: protein assay
Procedure, shortened: as §2

[17] = target: T3, von Hippel-Lindau disease tumor suppressor/Interleukin-1 receptor-associated kinase 4; test: Protac activity at VHL/IRAK4 in human PBMC assessed as reduction in R848-stimulated IL-6 level preincubated for 18 hrs followed by R848 stimulation and measured after 8 hrs by MSD assay; type: protein assay
Procedure, shortened: as §2

[18] = target: T1, von Hippel-Lindau disease tumor suppressor/Interleukin-1 receptor-associated kinase 4; test: Protac activity at VHL/IRAK4 in human epoxomicin pretreated PBMC assessed as induction of degradation of IRAK4 at 0.01 to 10 uM incubated for 22 hrs by Western blot analysis; type: protein assay
Procedure, shortened: as §3
Target sequence in this assay (P40337 whole entry, looked up, one chain of several): as the sequence (P40337 whole entry, looked up, one chain of several) above

[19] = target: T1, von Hippel-Lindau disease tumor suppressor/Interleukin-1 receptor-associated kinase 4; test: Protac activity at VHL/IRAK4 in human dermal fibroblast assessed as induction of degradation of IRAK4 incubated for 24 hrs by Western blot analysis; type: protein assay
Procedure, shortened: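 Human dermal fibroblasts treated with compound for 24 h. IRAK4 protein measured by Western blot and DC50 derived.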
Target sequence in this assay (P40337 whole entry, one chain of several): as the sequence (P40337 whole entry, looked up, one chain of several) above

[20] = target: T1, von Hippel-Lindau disease tumor suppressor/Interleukin-1 receptor-associated kinase 4; test: Protac activity at VHL/IRAK4 in human PBMC assessed as induction of degradation of IRAK4 at 3 uM incubated for 24 hrs by Western blot analysis relative to control; type: protein assay
Procedure, shortened: as §1
Target sequence in this assay (P40337 whole entry, looked up, one chain of several): as the sequence (P40337 whole entry, looked up, one chain of several) above

[21] = target: T1, von Hippel-Lindau disease tumor suppressor/Interleukin-1 receptor-associated kinase 4; test: Protac activity at VHL/IRAK4 in human PBMC assessed as remaining IRAK4 level at 100 nM incubated for 24 hrs by Western blot analysis relative to control; type: protein assay
Procedure, shortened: as §1

[22] = target: T1, von Hippel-Lindau disease tumor suppressor/Interleukin-1 receptor-associated kinase 4; test: Protac activity at VHL/IRAK4 in human PBMC assessed as remaining IRAK4 level at 10 uM incubated for 24 hrs by Western blot analysis relative to control; type: protein assay
Procedure, shortened: as §1

[23] = target: T1, von Hippel-Lindau disease tumor suppressor/Interleukin-1 receptor-associated kinase 4; test: Protac activity at VHL/IRAK4 in human PBMC assessed as remaining IRAK4 level at 1 uM incubated for 24 hrs by Western blot analysis relative to control; type: protein assay
Procedure, shortened: as §1

[24] = target: T1, von Hippel-Lindau disease tumor suppressor/Interleukin-1 receptor-associated kinase 4; test: Protac activity at VHL/IRAK4 in human PBMC assessed as remaining IRAK4 level at 300 nM incubated for 24 hrs by Western blot analysis relative to control; type: protein assay
Procedure, shortened: as §1

T3 sequence (P40337 whole entry, one chain of several): as the sequence (P40337 whole entry, looked up, one chain of several) above
Sequence of Interleukin-1 receptor-associated kinase 1 (P51617 whole entry): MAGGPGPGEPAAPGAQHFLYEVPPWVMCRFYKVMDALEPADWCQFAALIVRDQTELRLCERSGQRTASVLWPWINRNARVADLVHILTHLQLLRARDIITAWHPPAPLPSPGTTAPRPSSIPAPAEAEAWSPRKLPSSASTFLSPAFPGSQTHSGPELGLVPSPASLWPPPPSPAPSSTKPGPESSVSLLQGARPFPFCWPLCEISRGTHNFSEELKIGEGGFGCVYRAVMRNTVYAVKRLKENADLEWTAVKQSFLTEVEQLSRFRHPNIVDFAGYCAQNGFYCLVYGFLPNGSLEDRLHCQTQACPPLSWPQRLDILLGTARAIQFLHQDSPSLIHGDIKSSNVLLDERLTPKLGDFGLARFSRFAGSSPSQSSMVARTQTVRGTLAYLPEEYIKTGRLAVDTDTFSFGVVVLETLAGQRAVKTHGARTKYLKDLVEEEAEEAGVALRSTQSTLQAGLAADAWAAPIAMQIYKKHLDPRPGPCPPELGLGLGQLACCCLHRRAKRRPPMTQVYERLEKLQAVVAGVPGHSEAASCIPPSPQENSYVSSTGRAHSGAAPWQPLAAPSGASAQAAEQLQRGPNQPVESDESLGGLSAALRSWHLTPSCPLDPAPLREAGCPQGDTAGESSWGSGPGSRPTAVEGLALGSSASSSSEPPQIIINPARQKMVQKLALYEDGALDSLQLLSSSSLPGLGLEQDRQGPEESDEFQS
Sequence of E3 ubiquitin-protein ligase XIAP/Interleukin-1 receptor-associated kinase 4 (Homo sapiens) (P98170 whole entry, looked up, one chain of several): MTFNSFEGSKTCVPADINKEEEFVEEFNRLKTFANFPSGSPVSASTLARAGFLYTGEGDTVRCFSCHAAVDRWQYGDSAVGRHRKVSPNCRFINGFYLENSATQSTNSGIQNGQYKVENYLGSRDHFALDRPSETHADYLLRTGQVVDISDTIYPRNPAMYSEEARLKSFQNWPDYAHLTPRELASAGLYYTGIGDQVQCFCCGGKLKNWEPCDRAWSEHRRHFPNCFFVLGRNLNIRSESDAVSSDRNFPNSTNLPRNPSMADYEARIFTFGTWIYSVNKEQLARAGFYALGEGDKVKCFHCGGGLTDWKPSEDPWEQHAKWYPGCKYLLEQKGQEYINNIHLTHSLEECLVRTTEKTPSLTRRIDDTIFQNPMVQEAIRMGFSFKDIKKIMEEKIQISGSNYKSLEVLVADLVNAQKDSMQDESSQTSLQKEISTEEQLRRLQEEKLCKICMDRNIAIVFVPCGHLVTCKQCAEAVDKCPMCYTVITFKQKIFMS
Sequence of Protein cereblon/Interleukin-1 receptor-associated kinase 4 (Homo sapiens) (Q96SW2 whole entry, looked up, one chain of several): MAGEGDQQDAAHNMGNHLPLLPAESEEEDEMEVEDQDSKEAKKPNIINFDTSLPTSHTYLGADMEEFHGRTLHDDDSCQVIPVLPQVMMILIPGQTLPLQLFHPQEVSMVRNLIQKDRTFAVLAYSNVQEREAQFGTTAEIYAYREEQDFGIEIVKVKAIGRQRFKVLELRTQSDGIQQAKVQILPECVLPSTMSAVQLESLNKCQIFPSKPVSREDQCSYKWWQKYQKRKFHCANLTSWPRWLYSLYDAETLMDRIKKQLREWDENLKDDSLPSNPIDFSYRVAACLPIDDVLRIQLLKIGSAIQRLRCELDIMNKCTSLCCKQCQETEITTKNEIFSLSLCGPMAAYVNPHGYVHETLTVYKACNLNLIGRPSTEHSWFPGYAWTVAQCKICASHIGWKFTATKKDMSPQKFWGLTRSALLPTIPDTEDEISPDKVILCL

| Activity [1] | Chromatographic log D at pH 7.4 (ChromLogD) [2] | IC50 [3] [nM] | IC50 [5] [nM] | other results | Structure (SMILES) |
| --- | --- | --- | --- | --- | --- |
| inactive | 3.18 | > 10000 | 0.29 | Emax [4]: 0% | COc1cc2c(OC[C@@H]3CCC(=O)N3)ncc(C#CCOCCOCCOCCC(=O)N[C@H](C(=O)N3C[C@H](O)C[C@H]3C(=O)NCc3ccc(-c4scnc4C)cc3)C(C)(C)C)c2cc1C(N)=O |
|  |  |  |  | Activity [6]: inactive | CC[C@@H]1[C@H](F)C(=O)N[C@@H]1COc1nccc2cc(C(N)=O)c(OC)cc12 |
| inactive |  |  |  |  | COc1cc2c(OC[C@@H]3CCC(=O)N3)ncc(C#CCCCC(=O)N[C@H](C(=O)N3C[C@H](O)C[C@H]3C(=O)NCc3ccc(-c4scnc4C)cc3)C(C)(C)C)c2cc1C(N)=O |
| inactive | 6.01 | > 10000 | 2.5 | Emax [7]: 0% | COc1cc2c(OC[C@@H]3CCC(=O)N3)ncc(C#CCCCCCCCCCCOc3cccc4c3C(=O)N(C3CCC(=O)NC3=O)C4=O)c2cc1C(N)=O (some centres not stated) |
|  | 6.44 |  |  | DC50 [8]: 259 nM; solubility [9]: < 1 µM | CC[C@@H]1[C@H](F)C(=O)N[C@@H]1COc1ncc(C#CCCCCCCCCCCC(=O)N[C@H](C(=O)N2CC(O)CC2C(=O)NCc2ccc(-c3scnc3C)cc2)C(C)(C)C)c2cc(C(N)=O)c(OC)cc12 (single isomer, unassigned) |
| inactive |  |  |  |  | COc1cc2c(OC[C@@H]3CCC(=O)N3)ncc(C#CCCC(=O)N[C@H](C(=O)N3C[C@H](O)C[C@H]3C(=O)NCc3ccc(-c4scnc4C)cc3)C(C)(C)C)c2cc1C(N)=O |
| inactive | 3.79 | > 10000 | 0.022 | Emax [10]: 0% | CN[C@@H](C)C(=O)N[C@H](C(=O)N1C[C@@H](NC(=O)CCOCCOCCOCC#Cc2cnc(OC[C@@H]3CCC(=O)N3)c3cc(OC)c(C(N)=O)cc23)C[C@H]1C(=O)N[C@@H]1CCCc2ccccc21)C1CCCCC1 |
| inactive | 6.56 | 6940 | 21 | Emax [10]: 0% | CN[C@@H](C)C(=O)N[C@H](C(=O)N1C[C@@H](NC(=O)CCCCCCCCCCC#Cc2cnc(OC[C@@H]3CCC(=O)N3)c3cc(OC)c(C(N)=O)cc23)C[C@H]1C(=O)N[C@@H]1CCCc2ccccc21)C1CCCCC1 |
|  | 2.1 | > 10000 | 2.1 |  | COc1cc2c(OC[C@@H]3CCC(=O)N3)ncc(Br)c2cc1C(N)=O |
|  | 4.97 |  |  | IC50 [11]: 31.6 nM; IC50 [12]: 316 nM; Activity [13]: Active; IC50 [14]: 79.4 nM; IC50 [15]: 50.1 nM; IC50 [16]: 39.8 nM; IC50 [17]: 63.1 nM; Activity [18]: inactive; DC50 [8]: 151 nM; Activity [6]: inactive; DC50 [19]: 36 nM; solubility [9]: 5 µM (≈ 5.43 µg/mL) | CC[C@@H]1[C@H](F)C(=O)N[C@@H]1COc1ncc(C#CCN2CCC3(CC2)CCN(c2ncc(C(=O)N[C@H](C(=O)N4C[C@H](O)C[C@H]4C(=O)NCc4ccc(-c5scnc5C)cc4)C(C)(C)C)cn2)CC3)c2cc(C(N)=O)c(OC)cc12 |
| inactive |  |  |  | Emax [7]: 0% | COc1cc2c(OC[C@@H]3CCC(=O)N3)ncc(C#CCOCCOCCOCCOc3cccc4c3C(=O)N(C3CCC(=O)NC3=O)C4=O)c2cc1C(N)=O (some centres not stated) |
|  | 5.82 | > 10000 | 0.099 | Emax [20]: 50%; Activity [21]: 101%; Activity [22]: 65%; Activity [23]: 81%; Activity [24]: 80% | COc1cc2c(OC[C@@H]3CCC(=O)N3)ncc(C#CCCCCCCCCCCC(=O)N[C@H](C(=O)N3C[C@H](O)C[C@H]3C(=O)NCc3ccc(-c4scnc4C)cc3)C(C)(C)C)c2cc1C(N)=O |
